In ChEMBL document CHEMBL5257059, “Pyridine-Based 1,2,4-Triazolo-Tethered Indole Conjugates Potentially Affecting TNKS and PI3K in Colorectal Cancer” (ACS Med Chem Lett, 2023):
Calls of active or inactive are those of the source. The calls are words filed in the database; no cut-off is given here.

Legend:
Caco-2 = test: Antiproliferative activity against human Caco-2 cells assessed as inhibition of cell growth incubated for 24 hrs by MTT assay; assay type: functional, cell-based; conditions: Caco-2, 24 h
DLD-1 = test: Antiproliferative activity against human DLD-1 cells assessed as inhibition of cell growth incubated for 24 hrs by MTT assay; assay type: functional, cell-based; conditions: DLD-1, 24 h
A 172 = test: Antiproliferative activity against human A-172 cells assessed as inhibition of cell growth incubated for 24 hrs by MTT assay; assay type: functional, cell-based; conditions: A 172, 24 h
A549 = test: Antiproliferative activity against human A549 cells assessed as inhibition of cell growth incubated for 24 hrs by MTT assay; assay type: functional, cell-based; conditions: A549, 24 h
[1] = Antiproliferative activity against human Tera-1 cells assessed as inhibition of cell growth incubated for 24 hrs by MTT assay; assay type: functional, cell-based; conditions: Tera-1, 24 h
HT-29 [2] = test: Antiproliferative activity against human HT-29 cells assessed as inhibition of cell growth incubated for 24 hrs by MTT assay; assay type: functional, cell-based; conditions: HT-29, 24 h
HT-29 [3] = test: Induction of mitochondrial ROS generation in human HT-29 cells at 1 uM by MitoSOX red dye based flow cytometry analysis; assay type: functional, cell-based
Outline: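 Mitochondrial superoxide in HT-29 cells was read with the mitochondria-localizing MitoSOX Red probe after treatment at 1, 2 or 4 μM. Flow cytometry histograms were acquired on 10,000 cells, and results were expressed as mean fluorescence intensity. Versus control, significance was tested by one-way ANOVA with Tukey's post hoc test.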

HT-29 [4] = test: Downregulation of PI3K-p85 expression in human HT-29 cells by immunofluorescence based confocal microscopic analysis; assay type: functional, cell-based
Outline: (§1)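 HT-29 cells were stained for F-actin with Phalloidin Red alongside immunofluorescent staining of PI3K-p85 (or NF-κB), then examined by fluorescence imaging for actin-filament integrity and p85 signal.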

HT-29 [5] = test: Inhibition of nuclear translocation of NFkappaB in human HT-29 cells assessed as reduction in NFkappaB expression in nucleus by immunofluorescence based confocal microscopic analysis; assay type: functional, cell-based
Outline: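 HT-29 colon cancer cells were treated with test compounds, then immunostained for NF-κB and co-stained for F-actin. Nuclear NF-κB signal was read by immunofluorescence imaging.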

HT-29 [6] = test: Cytotoxicity against human HT-29 cells assessed as damage of actin filament by F-actin/phalloidin red staining based confocal microscopic analysis; assay type: functional, cell-based; outline: as §1
[7] = target: Phosphatidylinositol 3-kinase regulatory subunit alpha (Homo sapiens) (UniProt P27986); test: Inhibition of PI3K-P85 phosphorylation in human HT-29 cells at 1 uM incubated for 72 hrs by Western blot analysis; assay type: cell-based
[8] = target: T1, Catenin beta-1 (Homo sapiens) (UniProt P35222); test: Inhibition of beta-catenin phosphorylation in human HT-29 cells at 1 uM incubated for 72 hrs by Western blot analysis; assay type: cell-based
T1 sequence (whole entry): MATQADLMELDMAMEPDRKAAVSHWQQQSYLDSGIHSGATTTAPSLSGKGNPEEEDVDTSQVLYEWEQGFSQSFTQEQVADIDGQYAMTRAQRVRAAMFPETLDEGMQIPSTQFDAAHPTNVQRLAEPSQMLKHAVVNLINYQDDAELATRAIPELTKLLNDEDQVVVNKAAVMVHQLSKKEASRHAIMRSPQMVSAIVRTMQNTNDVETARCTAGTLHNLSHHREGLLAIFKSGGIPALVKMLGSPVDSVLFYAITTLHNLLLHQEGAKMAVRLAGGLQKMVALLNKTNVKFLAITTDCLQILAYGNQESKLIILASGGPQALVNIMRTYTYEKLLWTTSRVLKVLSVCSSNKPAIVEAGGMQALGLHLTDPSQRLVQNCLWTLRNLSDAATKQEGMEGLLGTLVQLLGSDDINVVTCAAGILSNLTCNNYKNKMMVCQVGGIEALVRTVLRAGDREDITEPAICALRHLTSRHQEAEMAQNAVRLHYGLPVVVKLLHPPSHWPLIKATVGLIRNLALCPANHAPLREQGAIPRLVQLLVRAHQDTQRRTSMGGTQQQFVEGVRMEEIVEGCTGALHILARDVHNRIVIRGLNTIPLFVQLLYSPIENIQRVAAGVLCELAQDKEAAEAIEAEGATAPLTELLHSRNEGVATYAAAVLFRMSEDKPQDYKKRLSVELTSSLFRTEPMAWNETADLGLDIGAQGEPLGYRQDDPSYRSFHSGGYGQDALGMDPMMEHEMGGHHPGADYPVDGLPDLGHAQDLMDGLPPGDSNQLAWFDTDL

HT-29 [9] = test: Inhibition of APC protein expression in human HT-29 cells at 1 uM incubated for 72 hrs by Western blot analysis; assay type: functional, cell-based
HT-29 [10] = test: Inhibition of AXIN-1 protein expression in human HT-29 cells at 1 uM incubated for 72 hrs by Western blot analysis; assay type: functional, cell-based
HT-29 [11] = test: Inhibition of beta-actin protein expression in human HT-29 cells at 1 uM incubated for 72 hrs by Western blot analysis; assay type: functional, cell-based
HT-29 [12] = test: Inhibition of beta-catenin protein expression in human HT-29 cells at 1 uM incubated for 72 hrs by Western blot analysis; assay type: functional, cell-based
HT-29 [13] = test: Induction of cell cycle arrest in human HT-29 cells assessed as accumulation of cells at G2/M phase at 2 uM incubated for 24 hrs by RNase/PI staining based flow cytometry analysis (reference value: 23.695 %); assay type: functional
[14] = target: 182 kDa tankyrase-1-binding protein (Homo sapiens) (UniProt Q9C0C2); test: Inhibition of TAB-182 phosphorylation in human HT-29 cells at 2 uM incubated for 72 hrs by Western blot analysis; assay type: cell-based
HT-29 [15] = test: Inhibition of AXIN-1 protein expression in human HT-29 cells at 2 uM incubated for 72 hrs by Western blot analysis; assay type: functional, cell-based
HT-29 [16] = test: Inhibition of AXIN-2 protein expression in human HT-29 cells at 2 uM incubated for 72 hrs by Western blot analysis; assay type: functional, cell-based
HT-29 [17] = test: Inhibition of phosphorylated GSK-3beta protein expression in human HT-29 cells at 2 uM incubated for 72 hrs by Western blot analysis; assay type: functional, cell-based
HT-29 [18] = test: Inhibition of GSK-3beta protein expression in human HT-29 cells at 2 uM incubated for 72 hrs by Western blot analysis; assay type: functional, cell-based
HT-29 [19] = test: Inhibition of beta-catenin protein expression in human HT-29 cells at 2 uM incubated for 72 hrs by Western blot analysis; assay type: functional, cell-based
HT-29 [20] = test: Inhibition of phosphorylated PI3K-p85 protein expression in human HT-29 cells at 2 uM incubated for 72 hrs by Western blot analysis; assay type: functional, cell-based
HT-29 [21] = test: Inhibition of PI3K-p85 protein expression in human HT-29 cells at 2 uM incubated for 72 hrs by Western blot analysis; assay type: functional, cell-based
HT-29 [22] = test: Induction of cell cycle arrest in human HT-29 cells assessed as accumulation of cells at G2/M phase at 4 uM incubated for 24 hrs by RNase/PI staining based flow cytometry analysis (reference value: 23.695 %); assay type: functional
HT-29 [23] = test: Induction of ROS generation in human HT-29 cells at 4 uM by CM-H2DCFDA fluorescent probe based flow cytometry analysis (reference value: 0.528%); assay type: functional
HT-29 [24] = test: Inhibition of APC protein expression in human HT-29 cells at 4 uM incubated for 72 hrs by Western blot analysis; assay type: functional, cell-based
HT-29 [25] = test: Inhibition of AXIN-1 protein expression in human HT-29 cells at 4 uM incubated for 72 hrs by Western blot analysis; assay type: functional, cell-based

Sequence of 182 kDa tankyrase-1-binding protein (Homo sapiens) (Q9C0C2 whole entry): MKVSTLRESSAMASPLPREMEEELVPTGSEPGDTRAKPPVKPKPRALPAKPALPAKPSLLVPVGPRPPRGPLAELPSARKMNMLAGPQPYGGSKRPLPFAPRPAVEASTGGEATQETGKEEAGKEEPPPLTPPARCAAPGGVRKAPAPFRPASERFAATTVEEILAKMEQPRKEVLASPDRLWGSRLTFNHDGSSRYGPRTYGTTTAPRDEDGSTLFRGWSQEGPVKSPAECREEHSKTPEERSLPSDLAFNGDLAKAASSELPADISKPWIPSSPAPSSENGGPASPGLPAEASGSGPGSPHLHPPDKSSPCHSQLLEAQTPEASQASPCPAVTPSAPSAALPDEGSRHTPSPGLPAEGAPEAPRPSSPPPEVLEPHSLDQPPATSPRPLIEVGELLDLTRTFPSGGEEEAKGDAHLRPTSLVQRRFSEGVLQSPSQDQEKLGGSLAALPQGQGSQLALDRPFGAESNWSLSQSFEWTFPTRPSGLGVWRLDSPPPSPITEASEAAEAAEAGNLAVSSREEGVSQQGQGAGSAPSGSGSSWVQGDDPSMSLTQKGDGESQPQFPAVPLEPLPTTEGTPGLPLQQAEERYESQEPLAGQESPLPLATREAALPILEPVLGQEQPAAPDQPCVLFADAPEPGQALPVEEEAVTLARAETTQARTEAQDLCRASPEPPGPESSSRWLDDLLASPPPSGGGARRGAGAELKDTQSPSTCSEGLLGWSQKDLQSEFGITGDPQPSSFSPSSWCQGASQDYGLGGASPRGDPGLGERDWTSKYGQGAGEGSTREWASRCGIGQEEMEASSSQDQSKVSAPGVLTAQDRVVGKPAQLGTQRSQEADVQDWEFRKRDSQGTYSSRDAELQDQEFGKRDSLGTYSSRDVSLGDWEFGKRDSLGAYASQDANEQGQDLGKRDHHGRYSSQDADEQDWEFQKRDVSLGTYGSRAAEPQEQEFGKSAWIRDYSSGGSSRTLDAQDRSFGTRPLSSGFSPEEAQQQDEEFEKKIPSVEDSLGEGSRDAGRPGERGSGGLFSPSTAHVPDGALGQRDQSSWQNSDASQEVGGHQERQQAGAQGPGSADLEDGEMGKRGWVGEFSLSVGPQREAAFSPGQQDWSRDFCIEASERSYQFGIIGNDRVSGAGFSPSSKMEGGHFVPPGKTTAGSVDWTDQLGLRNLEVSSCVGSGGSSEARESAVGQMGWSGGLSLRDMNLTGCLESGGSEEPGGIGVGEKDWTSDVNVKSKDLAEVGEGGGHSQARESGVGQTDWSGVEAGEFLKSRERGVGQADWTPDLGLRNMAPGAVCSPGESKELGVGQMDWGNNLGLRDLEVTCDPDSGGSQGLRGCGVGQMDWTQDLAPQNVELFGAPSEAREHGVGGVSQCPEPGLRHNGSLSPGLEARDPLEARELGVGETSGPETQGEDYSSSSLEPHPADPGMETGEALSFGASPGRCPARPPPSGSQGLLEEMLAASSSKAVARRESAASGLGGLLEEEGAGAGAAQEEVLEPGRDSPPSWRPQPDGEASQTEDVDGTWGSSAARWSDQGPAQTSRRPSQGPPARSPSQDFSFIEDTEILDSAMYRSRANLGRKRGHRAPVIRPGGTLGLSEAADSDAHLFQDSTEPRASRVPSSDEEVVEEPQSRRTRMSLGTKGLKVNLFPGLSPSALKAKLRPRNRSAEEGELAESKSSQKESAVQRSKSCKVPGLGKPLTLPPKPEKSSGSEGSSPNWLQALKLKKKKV
Sequence of Phosphatidylinositol 3-kinase regulatory subunit alpha (Homo sapiens) (P27986 whole entry): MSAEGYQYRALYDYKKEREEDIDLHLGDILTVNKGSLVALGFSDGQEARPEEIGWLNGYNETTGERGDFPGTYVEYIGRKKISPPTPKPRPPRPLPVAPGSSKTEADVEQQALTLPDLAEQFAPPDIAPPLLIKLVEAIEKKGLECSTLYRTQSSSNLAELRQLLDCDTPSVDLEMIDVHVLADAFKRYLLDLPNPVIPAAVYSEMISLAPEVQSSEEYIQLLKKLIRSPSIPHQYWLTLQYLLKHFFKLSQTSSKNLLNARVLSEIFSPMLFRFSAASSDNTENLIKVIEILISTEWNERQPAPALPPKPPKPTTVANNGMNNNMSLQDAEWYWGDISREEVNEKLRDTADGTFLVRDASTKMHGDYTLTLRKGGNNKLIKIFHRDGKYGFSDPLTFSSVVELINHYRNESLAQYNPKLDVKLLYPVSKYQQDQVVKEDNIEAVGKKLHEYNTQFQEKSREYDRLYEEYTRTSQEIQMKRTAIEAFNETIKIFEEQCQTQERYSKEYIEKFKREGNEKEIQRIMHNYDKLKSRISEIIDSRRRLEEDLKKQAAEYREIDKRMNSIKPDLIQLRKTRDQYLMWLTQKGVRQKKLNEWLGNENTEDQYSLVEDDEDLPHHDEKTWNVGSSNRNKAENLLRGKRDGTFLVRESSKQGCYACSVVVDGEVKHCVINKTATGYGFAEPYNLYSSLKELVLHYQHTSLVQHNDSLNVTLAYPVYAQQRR

Row | IC50 (Caco-2) [µM] | IC50 (DLD-1) [µM] | IC50 (A549) [µM] | IC50 (HT-29 [2]) [µM] | Compound | IC50 (A 172) [µM] | IC50 [1] [µM] | Activity (HT-29 [4]) | inhibition (HT-29 [5]) | Activity (HT-29 [6]) | also measured
1 | 3.9 | 7 | 6.7 | 1 | COc1ccc(-n2c(SCCc3c[nH]c4ccccc34)nnc2-c2ccncc2)cc1 | 9 | 4.3 | Active | Active | Active | Activity (HT-29 [3]): Active; inhibition [7]: Active; inhibition [8]: Active; inhibition (HT-29 [9]): Active; inhibition (HT-29 [10]): Active; inhibition (HT-29 [11]): Active; inhibition (HT-29 [12]): Active
2 | 9.1 | 7 | 5.3 | 2.4 | Fc1ccccc1-n1c(SCCc2c[nH]c3ccccc23)nnc1-c1ccncc1 | 9.5 | 10.5 | Active | Active | Active | Activity (HT-29 [13]): 18.982%; inhibition [14]: Active; inhibition (HT-29 [15]): Active; inhibition (HT-29 [16]): Active; inhibition (HT-29 [17]): Active; inhibition (HT-29 [18]): Active; inhibition (HT-29 [19]): Active; inhibition (HT-29 [20]): Active; inhibition (HT-29 [21]): Active
3 | 15.5 | 9.3 | 25.1 | 3.6 | COc1cccc(-n2c(SCCc3c[nH]c4ccccc34)nnc2-c2ccncc2)c1 | 26.8 | 19.4 | Active | Active | Active | Activity (HT-29 [22]): 22.943%; Activity (HT-29 [23]): 2.467%; inhibition (HT-29 [24]): Active; inhibition (HT-29 [25]): Active
